H9c2 protect – modulators protecting cardiomyocytes from myocardial damage | H9c2 cardiomyocytes, H2O2 injury protection, ATPLite, 2 h | protection from H2O2 cell death, % at 20 µM | 360,000 tested, 0.63% active;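 active = compounds giving at least 50% protection of heart cells from peroxide-induced death in the single-dose screen, raw or plate-pattern-corrected value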;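 note: 0% = DMSO wells with peroxide and 100% = DMSO wells without peroxide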
p-CIP stab down – lowers stability of the mouse p/CIP coactivator protein; decrease of EGFP signal, % at 10 µM; F442A p/CIP-EGFP cells, EGFP fluorescence, 16 h; 290,000 tested, 0.01% active; Q05BA5;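 active = EGFP signal decrease of at least 30% at 10 µM or well 3 SD below plate mean, unless failing retest; inactive = the rest, including hits failing retest or dose response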
Target sequence (Q05BA5 1-1403): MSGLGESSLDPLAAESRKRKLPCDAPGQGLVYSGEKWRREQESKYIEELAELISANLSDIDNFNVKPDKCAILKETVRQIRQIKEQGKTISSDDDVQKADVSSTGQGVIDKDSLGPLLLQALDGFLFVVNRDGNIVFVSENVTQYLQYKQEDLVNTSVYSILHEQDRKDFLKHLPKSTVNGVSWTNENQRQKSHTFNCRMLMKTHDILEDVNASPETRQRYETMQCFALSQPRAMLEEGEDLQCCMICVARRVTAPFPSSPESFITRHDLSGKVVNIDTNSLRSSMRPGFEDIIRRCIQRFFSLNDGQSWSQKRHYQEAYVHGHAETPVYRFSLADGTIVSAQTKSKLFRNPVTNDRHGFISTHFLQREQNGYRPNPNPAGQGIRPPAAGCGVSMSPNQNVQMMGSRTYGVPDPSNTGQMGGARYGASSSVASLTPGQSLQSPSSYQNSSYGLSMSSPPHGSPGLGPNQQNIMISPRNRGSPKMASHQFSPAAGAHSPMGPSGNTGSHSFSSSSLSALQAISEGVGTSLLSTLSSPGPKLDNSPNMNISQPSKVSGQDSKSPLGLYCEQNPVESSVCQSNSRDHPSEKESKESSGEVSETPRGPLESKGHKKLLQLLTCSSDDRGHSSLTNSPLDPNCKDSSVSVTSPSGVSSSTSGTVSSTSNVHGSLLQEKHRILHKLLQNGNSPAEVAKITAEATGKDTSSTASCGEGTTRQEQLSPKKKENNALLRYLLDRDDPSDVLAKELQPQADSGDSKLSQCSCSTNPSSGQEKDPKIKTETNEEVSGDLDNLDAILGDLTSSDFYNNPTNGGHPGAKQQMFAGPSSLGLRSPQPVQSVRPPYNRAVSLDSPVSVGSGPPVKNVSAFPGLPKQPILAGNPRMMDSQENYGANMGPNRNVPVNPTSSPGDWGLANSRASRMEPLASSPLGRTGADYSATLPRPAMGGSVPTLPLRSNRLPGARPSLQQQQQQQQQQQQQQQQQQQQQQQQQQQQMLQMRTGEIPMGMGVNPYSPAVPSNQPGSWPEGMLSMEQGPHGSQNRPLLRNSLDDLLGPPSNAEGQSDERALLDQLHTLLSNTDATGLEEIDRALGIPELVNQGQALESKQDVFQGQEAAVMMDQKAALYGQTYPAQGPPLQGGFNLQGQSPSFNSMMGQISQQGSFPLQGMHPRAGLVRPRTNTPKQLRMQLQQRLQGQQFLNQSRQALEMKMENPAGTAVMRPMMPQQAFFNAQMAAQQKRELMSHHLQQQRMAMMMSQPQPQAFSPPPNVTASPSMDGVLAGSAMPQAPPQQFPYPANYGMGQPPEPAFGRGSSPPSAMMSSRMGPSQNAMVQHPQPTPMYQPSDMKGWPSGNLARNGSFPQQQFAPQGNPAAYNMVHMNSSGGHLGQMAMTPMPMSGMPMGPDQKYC
CTSL1 counter – counter-screen for PFM18AAP inhibitors: inhibitors of F. hepatica cathepsin L1 | 300,000 tested, 0.49% active | inhibition, % at 5.96 µM | recombinant F. hepatica cathepsin L1, Z-Leu-Arg-MCA fluorescence | AID 1906;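 active = inhibition above the mean of all tested compounds plus 3 SD, set per screening campaign, cut at about 17% in these data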;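 note: 0% = plate median of test compound wells and 100% = 1 µM Z-Phe-Ala-diazomethylketone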
PP5 primary – inhibitors of human protein phosphatase 5 (PP5). purified PP5c, OMFP substrate fluorescence. inhibition, % at 6.7 µM. 320,000 tested, 0.18% active. AID 1987;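 active = inhibition above the campaign's mean inhibition across all tested compounds plus 3 SD, cut at about 9.5% in these data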;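 note: 0% = DMSO only and 100% = 100 µM cantharidin control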
JMJD2C inh – human JMJD2C demethylase inhibition; GST-JMJD2C(1-420) H3K9me3 demethylation, DELFIA europium; inhibition, % at 2.35 µM; 330,000 tested, 0.069% active;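 active = more than half of a compound's replicate wells show inhibition beyond 50%, single wells judged on their own value; inconclusive = some, but no more than half, of replicates pass 50% inhibition; inactive = no replicate passes 50% inhibition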;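 note: signal counts dimethyl H3K9 product captured on neutravidin plate; 0% = median of DMSO wells and 100% = 0.3 times that DMSO median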
T cruzi repl – blocks replication of Trypanosoma cruzi. T. cruzi beta-gal in NIH3T3, luminescence, 90 h. inhibition, % (concentration not given with the values). 300,000 tested, 1.4% active. AID 1885;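 active = mean inhibition across valid replicates above about 55%, limit read from the data; inconclusive = mean below that limit but half or more replicates reach it; inactive = mean below it, under half of replicates reach it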;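 note: signal also drops with host cell toxicity which is not excluded here; 0% = plate median of DMSO wells and 100% = zero luminescence signal; higher percent means less beta-gal luminescence so fewer parasites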
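System – NIH/3T3 host cells with β-galactosidase reporter T. cruzi · Doses – single 50 nL compound addition per well in DMSO · Reagent – 5000 T. cruzi trypomastigotes/well · Medium – Low-serum DMEM with 2% FBS · Timing – ≥90 h infection period, 3 h prior cell attachment · Evaluation – parasite load inhibition, % · Technique – GalScreen luminescence, 60 min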
Numbers without * were called inactive. Most compounds without a hit are left out; they make up all but 2.4% or so of the library.

Screening Cc1ccc(NC(=O)CSCC(=O)Nc2cc(S(=O)(=O)N3CCOCC3)ccc2OC(C)C)cc1 returned H9c2 protect -2.7.
`Cc1oc(-c2ccccc2Cl)nc1CN1CCCCC1c1cccnc1` (configuration not stated) gave H9c2 protect -4.1, p-CIP stab down -6.2, CTSL1 counter -5.7, PP5 primary 1.4, JMJD2C inh -0.4 and T cruzi repl 59.2*.
CN1CCCN(C(=O)CNC(=O)c2ccc(Cl)cc2Cl)CC1 was read as H9c2 protect -1.2 and JMJD2C inh -4.0.
CCN(CC)CCCNC(=O)c1cn(-c2cccc(OC)c2)c(=O)c2ccccc12 was read as H9c2 protect -0.4, p-CIP stab down -16.6, CTSL1 counter 5.6, PP5 primary -1.2, JMJD2C inh 3.2 and T cruzi repl -0.8.
`Cc1cccc(S(=O)(=O)c2c(N)n(/N=C/c3ccco3)c3nc4ccccc4nc23)c1` gave H9c2 protect -5.6, p-CIP stab down -36.1, CTSL1 counter 1.8, PP5 primary 2.2, JMJD2C inh 4.7 and T cruzi repl 56.6*.
O=C(NCc1ccncc1)C1CCN(S(=O)(=O)Cc2ccccc2)CC1 was read as H9c2 protect 2.6, p-CIP stab down -6.2, CTSL1 counter 4.7, PP5 primary -2.9, JMJD2C inh -6.7 and T cruzi repl 5.6.
COC(=O)c1c(NC(=O)C2C3CCC(C3)C2C(=O)O)sc2c1CCCCC2 (configuration not stated) was read as H9c2 protect -3.0, p-CIP stab down 3.9, CTSL1 counter 0.1, PP5 primary -0.5, JMJD2C inh 3.3 and T cruzi repl -0.1.
`COc1ccc(C2NN=C(c3c[nH]c4ccccc34)C2O)cc1` (configuration not stated) gave H9c2 protect -1.8, p-CIP stab down -9.4, CTSL1 counter 6.0, PP5 primary 0.8, JMJD2C inh -18.1 and T cruzi repl -0.2.
N#Cc1cccc2c1-c1ccccc1/C2=N/NC(N)=S was read as H9c2 protect 16.3, p-CIP stab down 3.9, CTSL1 counter -1.2, PP5 primary 3.9, JMJD2C inh 53.8 and T cruzi repl 12.6.
O=C(CN1CCN(c2ccc(Cl)cc2)CC1)NCc1ccccc1 was read as H9c2 protect -1.9, p-CIP stab down 3.8, CTSL1 counter 5.6, PP5 primary 1.0, JMJD2C inh -6.0 and T cruzi repl 8.6.
COC(=O)c1ccc(Cn2nc([N+](=O)[O-])c(Br)c2C)cc1 was read as H9c2 protect -9.0, p-CIP stab down 5.9, CTSL1 counter -4.9, PP5 primary 1.7, JMJD2C inh -3.2 and T cruzi repl 25.4.
For N#Cc1nc(N2CCOCC2)nc(N2CCOCC2)n1 the results were H9c2 protect 2.8, p-CIP stab down -18.7, CTSL1 counter 48.3*, PP5 primary 0.0, JMJD2C inh -15.9 and T cruzi repl -10.7.
Clc1ccc(Oc2nc3ccccc3n3cccc23)cc1 was read as H9c2 protect -9.0, p-CIP stab down -9.6, CTSL1 counter 26.4*, PP5 primary 0.8, JMJD2C inh 10.3 and T cruzi repl 6.5.
For O=C1N(Cc2cccc(Cl)c2)C[C@@H]2C[C@@H](c3cccc4ncccc34)N3CCC[C@@]123 the results were H9c2 protect -4.1, p-CIP stab down -3.0, CTSL1 counter 4.7, PP5 primary -0.4, JMJD2C inh 31.1 and T cruzi repl 8.1.
Screening O=C1OC(=O)C2C1[C@@H]1CC[C@H]2O1 (some centres not stated) returned H9c2 protect -2.3, p-CIP stab down -4.6, CTSL1 counter -0.6, PP5 primary 76.9*, JMJD2C inh -3.1 and T cruzi repl -41.8.
O=C(COc1ccccc1)N=C1SC2CS(=O)(=O)CC2N1c1ccc(F)cc1 (configuration not stated) was read as H9c2 protect -2.1, p-CIP stab down -6.1, CTSL1 counter 0.7, PP5 primary -0.1, JMJD2C inh 18.8 and T cruzi repl -5.5.
CCOc1ccccc1OCCOCCN1CCN(Cc2ccccc2)CC1 was read as H9c2 protect 3.2, p-CIP stab down -5.2, CTSL1 counter -0.1, PP5 primary -0.3, JMJD2C inh -4.6 and T cruzi repl 61.4*.
For COc1cc(OC)cc(C(=O)NNC(=O)CCNC(=O)c2ccc(Br)cc2)c1 the results were H9c2 protect -2.8 and JMJD2C inh 20.9.
O=C(CCc1nc2ccccc2c(=O)[nH]1)Nc1ccc(N2CCCCC2)cc1 was read as H9c2 protect 50.0*, p-CIP stab down -0.8, CTSL1 counter -0.7, PP5 primary 0.5, JMJD2C inh 1.3 and T cruzi repl 8.8.
Screening COc1ccc(OCCCn2cc(/C=C3/C(=N)N4C=C(C)SC4=NC3=O)c3ccccc32)cc1 returned H9c2 protect 15.3, p-CIP stab down 1.5, CTSL1 counter -0.2, PP5 primary -1.0, JMJD2C inh -1.3 and T cruzi repl 40.6.
O=C(COc1ccccc1Cl)N1CCNC1=O was read as H9c2 protect 1.3.
Screening CCOc1cc(/C=C2\SC(=N)N(c3nccs3)C2=O)ccc1OCCN1CCOCC1 returned H9c2 protect 53.9*, p-CIP stab down -11.8, CTSL1 counter 0.8, PP5 primary 0.6, JMJD2C inh 0.2 and T cruzi repl -2.6.
`CCOc1cc(N2CCOCC2)c(OCC)cc1NC(=O)CN1C(=O)NC(Cc2ccccc2)C1=O` (configuration not stated) gave H9c2 protect 9.5, p-CIP stab down -2.4, CTSL1 counter 5.2, PP5 primary -2.9, JMJD2C inh 13.1 and T cruzi repl 1.4.
Screening O=C(Nc1cccc(S(=O)(=O)N2CCOCC2)c1)c1cn(-c2ccccc2)nc1-c1ccc(F)cc1 returned H9c2 protect 14.8, p-CIP stab down -16.8, CTSL1 counter 0.1, PP5 primary 0.5, JMJD2C inh -0.6 and T cruzi repl 57.2*.
For S=C(N/N=C/c1ccc(Br)cc1)N1CCCCC1 the results were H9c2 protect -0.5, p-CIP stab down 2.0, CTSL1 counter -1.0, PP5 primary 2.3, JMJD2C inh -6.1 and T cruzi repl 1.8.
CN(C)N(Cc1ccccc1)C(=O)C(O)(c1ccccc1)c1ccccc1 was read as H9c2 protect 60.1*, p-CIP stab down -18.4, JMJD2C inh 3.7 and T cruzi repl -11.6.
Screening CCOC(=O)C1CCCN(C(=O)CCC(=O)Nc2ccc3nc(N4CCOCC4)cc(C)c3c2)C1 (configuration not stated) returned H9c2 protect 59.0*, p-CIP stab down -1.4, CTSL1 counter -5.6, PP5 primary 1.0, JMJD2C inh 3.2 and T cruzi repl 2.5.
CC(C)CC(=O)NNC(=S)Nc1ccc(S(N)(=O)=O)cc1 was read as H9c2 protect -4.3, p-CIP stab down 16.5, CTSL1 counter -1.3, PP5 primary 3.8, JMJD2C inh -10.4 and T cruzi repl -8.8.
Screening CCOCCc1nnc(NC(=O)CS(=O)(=O)c2ccc(C)cc2)s1 returned H9c2 protect 5.9, p-CIP stab down -1.8, CTSL1 counter -3.2, PP5 primary -0.4, JMJD2C inh 4.9 and T cruzi repl 4.2.

Source: PubChem BioAssay (several laboratories)
